Screening data as filed in PubChem.
MrgX1 agonist: activates human MrgX1 receptor signaling. MrgX1-HEK293 cells, Fluo-4 calcium fluorescence, agonist mode; stronger effect = higher value. B-score at 10 µM. AID 588627. 0.44% of 310,000 active;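 active = calcium response B-score plate-corrected fluorescence ratio at least 3 library SD, with starting fluorescence B-score inside 5 SD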
Target sequence (Q96LB2 whole entry, looked up): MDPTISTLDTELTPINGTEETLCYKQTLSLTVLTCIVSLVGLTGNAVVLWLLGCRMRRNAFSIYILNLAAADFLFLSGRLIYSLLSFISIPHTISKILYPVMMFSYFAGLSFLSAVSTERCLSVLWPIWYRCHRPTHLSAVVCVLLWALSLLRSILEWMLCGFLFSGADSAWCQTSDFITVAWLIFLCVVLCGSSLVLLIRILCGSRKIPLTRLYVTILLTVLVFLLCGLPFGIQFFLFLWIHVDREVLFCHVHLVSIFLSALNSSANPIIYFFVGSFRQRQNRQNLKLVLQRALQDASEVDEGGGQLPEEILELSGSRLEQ
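Test system: HEK293 cells stably expressing human MrgX1 receptor; Input: fifteen thousand cells per well; Dosing: compound delivered in addition one of three; Schedule: overnight seeding, then 1 h dark dye loading; Technique: Fluo-4 NW calcium fluorescence; Measure: B-scored fluorescence response ratio; Controls: positive and negative controls per plate.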
RGS4 block: inhibitors of human RGS4 | P49798 | HEK293 M3R/RGS4 inducible, Fluo-4 calcium flux; stronger effect = higher value; triggered by carbachol at its EC20 | B-score at 10 µM | 0.45% of 310,000 active;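 active = B-score, a plate-corrected calcium signal, over three deviations above library mean, with baseline fluorescence within five deviations of library mean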;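 also: RGS4 expression induced by doxycycline in cells with stable M3 receptor; B-score is computed from the integrated fluorescence ratio over baseline after carbachol; higher B-score means a larger calcium signal and so more RGS4 inhibition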
Target sequence (P49798 whole entry, looked up): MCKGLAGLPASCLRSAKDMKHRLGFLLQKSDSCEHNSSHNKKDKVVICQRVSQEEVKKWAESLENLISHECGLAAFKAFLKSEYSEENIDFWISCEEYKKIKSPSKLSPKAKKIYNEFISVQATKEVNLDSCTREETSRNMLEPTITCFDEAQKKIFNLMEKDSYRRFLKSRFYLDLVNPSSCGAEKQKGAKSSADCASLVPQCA
MrgX1 allo act: allosterically activates human MrgX1 receptor signaling | Q96LB2 | MrgX1-HEK293, Fluo-4 calcium flux, FDSS; stronger effect = higher value | B-score at 10 µM | 0.63% of 310,000 active | AID 588675;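 active = plate-corrected calcium response at least 3 library SD above typical, normal starting fluorescence, not activating the receptor alone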;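 also: compound read alongside a low EC10 to EC30 dose of BAM8-22 agonist; peak minus trough fluorescence over baseline measured at the second addition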
RGS4 act: RGS4 potentiation or activation | HEK293 M3R/inducible RGS4, carbachol calcium flux Fluo4; stronger effect = lower value | B-score at 10 µM | 0.92% of 310,000 active;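 active = B-score of the integrated calcium signal more than 4 SD below the library mean, with starting fluorescence not abnormally high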;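 also: negative B-score means reduced calcium response which marks RGS4 activation or potentiation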
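Also added: carbachol at ECmax as muscarinic agonist stimulus; Assay system: HEK293 cells with stable M3R and inducible RGS4; Timing: overnight RGS4 induction, 30 min dye load 37 °C, 20 min compound RT; Measured by: Fluo4-AM (2 µM) calcium-flux fluorescence, kinetic read.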
MrgX1 antagonist: human MrgX1 receptor antagonism, primary screen | Q96LB2 | MRGX1-HEK293 calcium flux, Fluo-4, BAM8-22 antagonism; stronger effect = lower value | B-score at 10 µM | 1.3% of 310,000 active | AID 588676;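 active = calcium-response B-score plate-corrected more than 3 library SD below zero, starting fluorescence within 5 deviations, no agonist response on first addition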;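 also: peak minus trough fluorescence over baseline after final BAM8-22 challenge near maximal dose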
* = called active by the depositor. In the library only some 3.5% were active in any assay of this set; here they are far more common.

What do the screens show for `CCCSc1ccc(C(=O)Nc2ccc(F)cc2F)cn1`?
MrgX1 agonist: inactive; RGS4 block: inactive; MrgX1 allo act: inactive; RGS4 act: inactive; MrgX1 antagonist: inactive

How did COc1ccc(C2c3ccc4ccccc4c3Oc3ncn(CCN(C)C)c(=N)c32)cc1 (configuration not stated) do in these assays?
MrgX1 agonist: inactive; RGS4 block: inactive; MrgX1 allo act: inactive; RGS4 act: inactive; MrgX1 antagonist: inactive

How did Nc1ncc2c(n1)-c1ccoc1CC2 do in these assays?
MrgX1 agonist: inactive; RGS4 block: inactive; MrgX1 allo act: inactive; RGS4 act: inactive; MrgX1 antagonist: inactive

Results for COC(=O)C1(C(C[N+](=O)[O-])c2ccco2)C(=O)NCC1c1ccccc1 (configuration not stated) ?
MrgX1 agonist: 41.8*; RGS4 block: inactive; MrgX1 allo act: inactive; RGS4 act: inactive; MrgX1 antagonist: inactive

Results for Cc1nnc2ccc(-c3cccc(NS(=O)(=O)c4ccccc4[N+](=O)[O-])c3)nn12 ?
MrgX1 agonist: 29.2*; RGS4 block: inactive; MrgX1 allo act: inactive; RGS4 act: inactive; MrgX1 antagonist: inactive

What do the screens show for `CC(C)(CC(=O)O)CC(=O)Nc1ccc2c(c1)ncn2CCc1ccccc1`?
MrgX1 agonist: inactive; RGS4 block: inactive; MrgX1 allo act: inactive; RGS4 act: inactive; MrgX1 antagonist: inactive

How did O=C(NCc1ccc(OC(F)(F)F)cc1)C1CC2Cn3c(nc4ccccc43)C2N1c1ccccc1 (configuration not stated) do in these assays?
MrgX1 agonist: inactive; RGS4 block: inactive; MrgX1 allo act: inactive; RGS4 act: inactive; MrgX1 antagonist: inactive

How did O=S(=O)(c1ccc2ccccc2c1)N1CCN(C(=S)Nc2ccc(F)c(Cl)c2)CC1 do in these assays?
MrgX1 agonist: inactive; RGS4 block: inactive; MrgX1 allo act: inactive; RGS4 act: inactive; MrgX1 antagonist: inactive

What do the screens show for `COc1ccc(NC(=S)NNC(=O)c2ccco2)c(OC)c1`?
MrgX1 agonist: inactive; RGS4 block: inactive; MrgX1 allo act: inactive; RGS4 act: inactive; MrgX1 antagonist: -5.34*

How did CCOc1ccccc1CN1CCNC(=O)C1CC(=O)NC1CCCCCCC1 (configuration not stated) do in these assays?
MrgX1 agonist: inactive; RGS4 block: inactive; MrgX1 allo act: inactive; RGS4 act: inactive; MrgX1 antagonist: inactive

How did COc1ccc(/C=C2/SC(=S)N(NS(=O)(=O)c3ccccc3)C2=O)cc1 do in these assays?
MrgX1 agonist: 30.6*; RGS4 block: inactive; MrgX1 allo act: inactive; RGS4 act: inactive; MrgX1 antagonist: inactive

What do the screens show for `CN1CCc2c(sc(NC(=O)c3ccc(S(=O)(=O)N4CCCCCC4)cc3)c2C(N)=O)C1`?
MrgX1 agonist: 31.6*; RGS4 block: inactive; MrgX1 allo act: inactive; RGS4 act: inactive; MrgX1 antagonist: inactive

What do the screens show for `C/C(=N\NC(=O)CCc1ccc(S(=O)(=O)N2CCOCC2)cc1)c1ccc(Br)cc1`?
MrgX1 agonist: inactive; RGS4 block: inactive; MrgX1 allo act: inactive; RGS4 act: inactive; MrgX1 antagonist: inactive

How did CC(C)C(NC(=O)c1ccc(Cl)cc1)C(=O)NC1=NCCS1 (configuration not stated) do in these assays?
MrgX1 agonist: inactive; RGS4 block: inactive; MrgX1 allo act: inactive; RGS4 act: inactive; MrgX1 antagonist: inactive

How did CCCCOC(=O)C1=C(C)NC(=O)NC1c1ccc([N+](=O)[O-])s1 (configuration not stated) do in these assays?
MrgX1 agonist: inactive; RGS4 block: inactive; MrgX1 allo act: inactive; RGS4 act: inactive; MrgX1 antagonist: inactive

How did COC(=O)C1=CN(C2CC2)C=C(C(=O)OC)C1c1ccc(C(F)(F)F)cc1 do in these assays?
MrgX1 agonist: inactive; RGS4 block: inactive; MrgX1 allo act: inactive; RGS4 act: inactive; MrgX1 antagonist: -6.61*

Results for CC[C@@H]1CC=C[C@H]2[C@H]1C(=O)N(Cc1ccccc1)[C@H]2c1ccc(OC)c(Cl)c1 ?
MrgX1 agonist: inactive; RGS4 block: inactive; MrgX1 allo act: inactive; RGS4 act: inactive; MrgX1 antagonist: inactive

How did Cc1ccc2nc(N(CCCN(C)C)C(=O)c3cc(-c4cccs4)nc4ccccc34)sc2c1 do in these assays?
MrgX1 agonist: inactive; RGS4 block: inactive; MrgX1 allo act: inactive; RGS4 act: -7.76*; MrgX1 antagonist: inactive

Results for O=C(Nc1ccccc1C(=O)O)c1cccc(NC(=O)c2ccccc2Cl)c1 ?
MrgX1 agonist: inactive; RGS4 block: inactive; MrgX1 allo act: inactive; RGS4 act: -7.01*; MrgX1 antagonist: inactive

Results for Cc1ccc(Nc2nc(N)nc(CN3CCN(C)CC3)n2)cc1 ?
MrgX1 agonist: inactive; RGS4 block: inactive; MrgX1 allo act: inactive; RGS4 act: -7.15*; MrgX1 antagonist: inactive

What do the screens show for `CN1C2CCC1/C(=C/c1cccn1C)C(=O)/C2=C\c1cccn1C`?
MrgX1 agonist: inactive; RGS4 block: inactive; MrgX1 allo act: inactive; RGS4 act: inactive; MrgX1 antagonist: inactive

Results for COc1ccc(CN=Cc2c(O)[nH]c3ccccc23)cc1 ?
MrgX1 agonist: inactive; RGS4 block: inactive; MrgX1 allo act: inactive; RGS4 act: inactive; MrgX1 antagonist: inactive

Results for Cc1ccc(S(=O)(=O)CC(=O)Nc2nc(-c3ccccc3)cs2)cc1 ?
MrgX1 agonist: inactive; RGS4 block: inactive; MrgX1 allo act: inactive; RGS4 act: inactive; MrgX1 antagonist: inactive

Results for COc1ccc(Cl)cc1-n1c(C)cc(C=O)c1C ?
MrgX1 agonist: inactive; RGS4 block: inactive; MrgX1 allo act: 7.77*; RGS4 act: inactive; MrgX1 antagonist: inactive

How did CC(C)c1ccc(S(=O)(=O)/N=C2/C=C(Sc3ncn[nH]3)C(=O)c3ccccc32)cc1 do in these assays?
MrgX1 agonist: inactive; MrgX1 allo act: 8.63*; MrgX1 antagonist: inactive

Results for COCCN=c1scc(-c2cccs2)n1/N=C(\C)c1ccco1 ?
MrgX1 agonist: inactive; RGS4 block: inactive; MrgX1 allo act: 14.8*; RGS4 act: inactive; MrgX1 antagonist: inactive

Results for COc1cccc(N(CC(=O)NCCSCc2ccco2)S(=O)(=O)c2ccccc2)c1 ?
MrgX1 agonist: inactive; RGS4 block: inactive; MrgX1 allo act: 7.16*; RGS4 act: inactive; MrgX1 antagonist: inactive

Results for CC(=O)c1ccc(NC(=O)c2cnsn2)cc1 ?
MrgX1 agonist: inactive; RGS4 block: inactive; MrgX1 allo act: inactive; RGS4 act: inactive; MrgX1 antagonist: inactive
